# Dynein cargo inh = dynein cargo transport inhibition. actives 0.47% (n = 220,000). 3617.4 mouse cells, GR-EGFP nuclear translocation imaging; test concentration mostly 20 µM; stimulated with dexamethasone, 1 µM; hits give low values. AID 1381. z-score, hits read low;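 active = plate z-score of nuclear minus cytoplasmic receptor signal below a set negative limit, without overly bright fluorescence or cell loss, cut at about -3.5 in these data, passing the limit was not always enough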;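 note: z-score of nuclear minus cytoplasmic ring GR-EGFP intensity difference per well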
#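 Medium: Induction medium lacking tetracycline, stripped serum | Probe or stimulus: 1.0 µM final dexamethasone stimulus | Schedule: 48 h induction, then 1 h compound, then 30 min agonist, 37 °C | Signal: Automated 10x imaging of fixed Hoechst-stained cells | Evaluation: Per-cell GR-EGFP intensity, nucleus versus surrounding cytoplasmic ring, well-averaged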
# KCC2 mod = modulates chloride dependent transport by human KCC2; Q9H2X9; KCC2 cells, thallium flux FluoZin-2 fluorescence; B-score of Tl+ flux slope (higher = more flux/activation; lower = inhibition) at 10 µM; actives 2.2% (n = 190,000); AID 1456;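 active = thallium flux slope and its plate-corrected score both differing from the plate sample mean at a set confidence after two filtering rounds, in either direction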;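 note: slope of fluorescence scaled to starting intensity during 10 to 20 s after thallium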
# DTT redox prof = compounds producing H2O2 with reducing agent – biochemical, NIH compound library profiling, artefact control for MLSCN library redox annotation, primary screen | DTT-dependent redox cycling H2O2, phenol red/HRP absorbance; 100% = 100 µM peroxide control, 0% = buffer | activation, % at 10 µM | actives 0.03% (n = 200,000) | AID 878;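 active = activation of at least 50% relative to the plate's high and low controls in the primary single-dose screen; inactive = activation below 50%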;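 note: compound incubated with DTT at 0.8 mM final as the reducing agent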
# Autophagy mod = modulators of autophagy; MEF GFP-LC3 puncta imaging; test concentration mostly 10 µM; actives 0.98% (n = 190,000); calls only at 10 µM (by protocol); AID 463193;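 active = percentage of spot-positive cells more than 3 SD above its plate mean, without a fluorescence outlier flag or 80% toxicity; inconclusive = no clear call, values can overlap the other calls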;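 note: spot-positive cell cutoff set from DMSO-treated cells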
# ROMK mod = modulates human ROMK potassium channel activity | P48048 | Tet-inducible ROMK, thallium flux fluorescence; actives lie on both sides | B-score at 10 µM | actives 2% (n = 130,000);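 active = signal ratio slope over the read window, or its plate-corrected B-score, at least 3 SD from the plate mean, either direction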;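 note: B-score of the F/F0 ratio slope over 7 to 12 s after thallium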
# Target sequence (P48048 whole entry, looked up): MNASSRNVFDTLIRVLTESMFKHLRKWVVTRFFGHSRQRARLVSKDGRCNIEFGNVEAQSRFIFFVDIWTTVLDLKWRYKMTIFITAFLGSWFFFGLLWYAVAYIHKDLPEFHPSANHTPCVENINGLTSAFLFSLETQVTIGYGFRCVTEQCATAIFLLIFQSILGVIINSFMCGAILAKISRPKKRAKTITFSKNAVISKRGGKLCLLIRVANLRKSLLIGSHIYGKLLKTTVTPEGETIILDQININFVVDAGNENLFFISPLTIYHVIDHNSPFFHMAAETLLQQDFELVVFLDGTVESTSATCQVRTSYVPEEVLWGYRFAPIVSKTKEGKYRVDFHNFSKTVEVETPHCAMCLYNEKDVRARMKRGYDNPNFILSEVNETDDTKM
# KCC2 secondary = KCC2 (human) modulation, secondary assay; normalised thallium flux (F/F0 slope) at 10 µM; actives 15% (n = 3,700); shares compounds with KCC2 mod; HEK293-KCC2, thallium flux, FluoZin2 fluorescence; hits give high values;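 active = thallium flux slope above the same plate's solvent-only control mean plus 3 SD; inconclusive = the two replicate wells disagree; inactive = no significant difference from solvent-only control wells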
# KCC2 bumet counter = thallium flux despite bumetanide block in KCC2 cells, secondary assay 3; shares compounds with KCC2 mod; HEK293-KCC2 + bumetanide/ouabain, thallium flux FluoZin2; hits give high values; normalized thallium flux at 10 µM; actives 49% (n = 3,700); AID 1714;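 active = thallium entry rate above the same plate's blocked-transporter control wells by more than 3 SD; inconclusive = the two repeat wells disagree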;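 note: raw slope of fluorescence over initial fluorescence between 10 and 20 s after thallium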
# KCC2 secondary2 = confirmation of human KCC2 transport modulators; shares compounds with KCC2 mod; HEK293-KCC2, thallium flux FluoZin2 fluorescence; actives lie on both sides; F/F0 rise rate, 10–20 s post-thallium; normalized thallium flux at 10 µM; actives 23% (n = 3,700);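 active = thallium flux slope more than 3 SD above or below the plate's solvent-only control mean, mostly below; inconclusive = the two repeat wells disagreed; inactive = no significant shift from solvent-only controls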;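 note: raw slope with 0.1% DMSO as baseline and bumetanide as block control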
# HEK counter1 = counter-screen for KCC2 modulators: effect in parental HEK293 cells; shares compounds with KCC2 mod; thallium flux FluoZin2, ouabain; baseline-ratio fluorescence slope, 10–20 s after thallium; thallium flux rate (normalised fluorescence) at 10 µM; actives 46% (n = 3,700); AID 1716;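 active = thallium flux rate significantly above the same plate's solvent-only control wells, beyond their mean plus 3 SD; inconclusive = the two replicate wells gave conflicting results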
# KCC2 ouabain = confirmation of human KCC2 modulators with ouabain. shares compounds with KCC2 mod. HEK293-KCC2, thallium flux FluoZin2 fluorescence; bidirectional: low = inhibitor, high = activator. raw Tl+ flux slope (below DMSO = inhibition, above = activation) at 10 µM. actives 48% (n = 3,700);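 active = thallium flux slope beyond 3 SD from same-plate DMSO control mean in most replicates, usually higher, sometimes lower; inconclusive = repeat tests gave conflicting results; inactive = no significant difference from controls in most replicates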;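 note: slope of initial-normalized fluorescence between seconds 10 and 20 after thallium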
# HEK293 Tl flux2 = acts in parental HEK cells, second KCC2 counter-screen | shares compounds with KCC2 mod | HEK293 parental, thallium flux FluoZin-2 fluorescence slope | thallium flux slope at 10 µM | actives 33% (n = 3,700) | AID 1718;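 active = thallium flux slope above the same plate's solvent-control mean plus 3 SD in both duplicate wells; inconclusive = duplicate wells that disagreed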;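 note: run without ouabain in cells lacking the KCC2 cotransporter; slope of fluorescence scaled to its starting value between 10 and 20 s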
# * marks the source's active call; other numbers are inactive results; i = inactive; ? = inconclusive; · = no result given. Only some compounds are listed: those with a hit (about 4.1% of all), similar ones and a draw of the others.
SMILES,Dynein cargo inh,KCC2 mod,DTT redox prof,Autophagy mod,ROMK mod,KCC2 secondary,KCC2 bumet counter,KCC2 secondary2,HEK counter1,KCC2 ouabain,HEK293 Tl flux2
COc1cc(/C=N/n2c(-c3ccccc3)n[nH]c2=S)cc(OC)c1OC,-1.1,0.0088,·,·,·,·,·,·,·,·,·
Cc1oc(-c2ccccc2)nc1CS(=O)CC(=O)N1CCc2ccccc2C1 (stereo unspecified),-0.77,·,-2,i,·,0.0054,?,0.024*,0.0073,?,0.0097
O=[N+]([O-])c1ccc(N2CCN(C(=S)Nc3ccc(F)cc3F)CC2)cc1,-0.51,0.81,0,i,-0.94,·,·,·,·,·,·
Cc1[nH]c(=S)c(C#N)c2c1CCCC2,0.17,3.8*,0,i,0.9,0.0088,0.0086*,0.035,0.011*,0.021,0.011
COc1cccc(-n2nnnc2SCC(=O)Nc2ccc(C(C)=O)cc2)c1,-0.057,0.46,0,i,0.076,·,·,·,·,·,·
S=c1[nH]cc(Cc2ccccc2)s1,0.52,40*,0,i,0.68,0.026*,0.12*,0.032,0.035*,0.068*,0.021*
CCOc1ccc(NC(=O)N[C@@H](Cc2ccccc2)C(=O)O)cc1,1.3,0.35,·,·,·,·,·,·,·,·,·
COc1ccc(C(=O)NNC(=S)NC(=O)c2ccc(Br)o2)cc1OC,0.59,6.3*,-2,i,-0.13,0.0065,0.021*,0.038*,0.02*,?,0.021*
COC(=O)c1c([N+](=O)[O-])c(OC)c(OC)c(OC)c1[N+](=O)[O-],0.43,-0.095,0,i,-0.037,·,·,·,·,·,·
CCCCCCCCCCC(=O)NNC(=O)c1c(O)c2ccccc2n(CC)c1=O,0.1,5.2*,0,i,-1.1,0.015,0.015*,0.031,0.0099*,0.019,0.012
O=C(CSc1nnc(-c2ccccn2)n1Cc1ccco1)c1ccc(Cl)cc1,-0.85,·,0,i,-0.23,0.0069,?,0.028,0.006*,0.016,0.01
Cc1ccccc1NC(=O)C1CC(=O)N(Cc2ccccc2)C1 (stereo unspecified),0.92,-1.1,-2,i,0.0014,·,·,·,·,·,·
COC(=O)c1ccc(N=c2sc(C(=O)OC)cc(=O)n2C)cc1,-1.7,0.59,0,i,·,·,·,·,·,·,·
Cc1ccc(-n2[nH]c(C)c(/C=N/Nc3ccc([N+](=O)[O-])cc3[N+](=O)[O-])c2=O)cc1,0.37,-4.7*,4,i,·,0.0064,0.011*,0.03,0.0072,?,0.0095
Cc1[nH]c2ccccc2c1/C=C/c1nc2ccccc2c(=O)n1CCO,0.26,-4.2*,0,i,-0.76,0.0061,0.0024*,0.03,0.0072,?,0.0098
Fc1ccccc1COc1ccc(Br)cc1CNCc1ccncc1,-0.66,-3.3*,0,i,-2.2,?,0.0057,0.034,0.0068,0.014*,0.01
O=C(COc1ccccc1/C=C1\SC(=O)NC1=O)Nc1ccc(F)cc1,-0.63,-3.1*,-1,i,0.48,0.0075,0.0068,0.032,0.0036,0.013*,0.011
